This is a sample that favours compounds with a hit; in the whole collection about 1.3% have one here.
HNF4A DNA FP: change in binding of human HNF4 alpha to DNA | 360,000 tested, 0.3% active | activity change, % at 10 µM | P41235 | AID 1224865 | HNF4a-FITC DNA binding, fluorescence polarization, 1 h; in the data active means activity change above about 30%, passing the limit was not always enough
aDG glyco up: increases alpha dystroglycan glycosylation. AID 624168. activation, % at 10 µM. Pro5-aDG cells, alpha-DG glycosylation AlphaScreen (IIH6); 0% Pro5, 100% B10-LARGE cell signal. 360,000 tested, 0.22% active;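 active means activation of at least 8% versus controls, or a plate z-score of at least 8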;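 further: Pro5 are CHO cells carrying HIG-tagged alpha-DG that lacks glycosylation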
TPT1 inhibitor: inhibitors of Candida albicans tRNA 2'-phosphotransferase TPT1. recombinant caTPT1, FP RNA substrate dephosphorylation. AID 1962. inhibition, % at 5 µM. 300,000 tested, 0.81% active;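 active means inhibition above the mean of all tested compounds plus 3 SD, set per screening campaign, cut at about 24% in these data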;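 further: plate controls were DMSO alone for no effect and ferristatin control at 100 nM for full effect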
Rpn11 block: Rpn11 (human) deubiquitinase inhibition. O00487. human 26S proteasome, Ub4-pepOG fluorescence polarization; 20S core pre-blocked with epoxomicin. inhibition, % at 20 µM. 360,000 tested, 0.59% active;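 active means inhibition at 20 µM, scaled to each plate's controls, above about 33%, limit read from the data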
CSN inh: blocks human CSN-mediated cullin deneddylation. Q92905. inhibition, % at 12.5 µM. Purified CSN, SCF-Nedd8-OG deneddylation, fluorescence polarization. 360,000 tested, 0.38% active;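 active means pattern-corrected inhibition above about 35%, with an unprinted fluorescence ratio check between 0.5 and 1.5, limit read from the data, passing the limit was not always enough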;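 further: 0% = enzyme with substrate and 100% = substrate without enzyme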
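Assay system: purified human Csn5 enzyme expressed in HEK293T cells; Input: 0.24 nM Csn5 enzyme, final concentration; Reagent: 10 nM SCFSkp2-Nedd8OG; Compound dosing: 12.5 µM single point; Times: reaction 90 min, room temperature; Technique: fluorescence polarization readout.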
XiGFP reactiv: X-chromosome reactivation activator | XiGFP mouse fibroblasts, % GFP-positive cells imaging, 3 d; cells co-treated with 5-aza-dC sensitizer; scaled so ellipticine positive control = 100% | activation, % at 7.58 µM | 360,000 tested, 0.055% active | AID 743238;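 active means mean normalized replicate activation at least 10% and every replicate at or above 10%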;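 further: 0% = median of on-plate neutral control wells and 100% = ellipticine 6 µM median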
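System: 68-5-11 XiGFP fibroblast line; Timing: 3 days compound exposure; Compound dosing: one concentration, pinned; Benchmarks: positive control ellipticine, 6 µM final; Buffer or medium: DMEM containing 5-aza-dC.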
Rpn11 inh conf: confirmation of human proteasome Rpn11 inhibitors | shares compounds with Rpn11 block | purified human 26S proteasome, Ub4-pepOG fluorescence polarization; proteasome pretreated with epoxomicin | inhibition, % at 20 µM | 1,900 tested, 29% active | AID 602318
MMP-2 counter: counter-screen for RPN11 inhibitors: inhibition of human MMP-2. shares compounds with Rpn11 block. recombinant MMP-2, FRET peptide cleavage fluorescence. inhibition, % at 20 µM. 1,900 tested, 4% active. AID 602330;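 further: human MMP-2 activated beforehand with APMA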
Thrombin inh: counter-screen for RPN11 inhibitors: inhibition of bovine thrombin | shares compounds with Rpn11 block | bovine thrombin cleavage of Ub4-pepOG, fluorescence polarization | inhibition, % at 20 µM | 1,900 tested, 13% active;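 active means mean inhibition at least 40% at 20 µM, or signal 3 deviations below plate average, so some actives read negative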;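 further: plate controls were thrombin with DMSO for no effect and buffer wells lacking thrombin for full effect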
Target sequence (P00735 whole entry, looked up): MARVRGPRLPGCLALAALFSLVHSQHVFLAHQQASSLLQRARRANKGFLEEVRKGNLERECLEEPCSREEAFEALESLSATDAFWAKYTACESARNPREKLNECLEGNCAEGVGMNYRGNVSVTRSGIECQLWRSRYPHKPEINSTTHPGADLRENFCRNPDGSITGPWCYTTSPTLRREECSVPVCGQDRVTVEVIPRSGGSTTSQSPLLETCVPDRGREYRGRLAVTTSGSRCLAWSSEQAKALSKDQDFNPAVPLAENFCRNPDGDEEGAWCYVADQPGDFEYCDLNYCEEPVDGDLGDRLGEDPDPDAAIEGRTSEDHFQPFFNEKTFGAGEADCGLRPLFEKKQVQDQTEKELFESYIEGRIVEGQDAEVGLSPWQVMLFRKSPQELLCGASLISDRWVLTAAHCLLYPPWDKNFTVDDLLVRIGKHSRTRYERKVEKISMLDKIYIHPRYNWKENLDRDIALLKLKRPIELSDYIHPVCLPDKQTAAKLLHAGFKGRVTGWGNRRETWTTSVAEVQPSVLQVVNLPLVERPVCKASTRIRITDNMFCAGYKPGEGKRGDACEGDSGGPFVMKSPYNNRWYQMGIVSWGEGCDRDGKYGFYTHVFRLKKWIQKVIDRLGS
aDG glyco conf: alpha-DG glycosylation activation, confirmation; shares compounds with aDG glyco up; activation, % at 10 µM (by protocol); Pro5-aDG cells, IIH6 AlphaLISA; scaled to LARGE-overexpressing B10 cells as 100%; 600 tested, 17% active;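 active means activation of at least 7% in one or more replicates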;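 further: cells exposed to compound for two days before detection; 0% = DMSO-treated Pro5 cells and 100% = DMSO-treated B10-LARGE cells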
HNF4a DNA conf: change in binding of human HNF4 alpha to DNA, retest. AID 1224897. activity change, % at 12.5 µM. HNF4A-FITC DNA binding, fluorescence polarization, 1 h. shares compounds with HNF4A DNA FP. 210 tested, 99% active; call rule not given here
Numbers without * were called inactive; · = no result given; + = active, no number; ! = repeats disagree. Unless noted, no stated cut-off is given here; in the data, active means inhibition above about 40%; inactive means the rest.

SMILES	HNF4A DNA FP	aDG glyco up	TPT1 inhibitor	Rpn11 block	CSN inh	XiGFP reactiv	Rpn11 inh conf	MMP-2 counter	Thrombin inh	HNF4a DNA conf	others
CC(=O)c1c(O)c(C)c(O)c2c1OC1=CC(=O)C(C(C)=O)C(=O)[C@@]12C (stereo partly specified)	65*	0	·	111*	24	0	120*	-22	109*	57*
C[C@@H](NC(=O)c1ncn2c1c(=O)[nH]c1ccc(Br)cc12)c1ccccc1	24	0	·	+	12	1	4	2	-3	·
C/C(=N\NC(=O)c1ccc(OC2OCCOC2Oc2ccc(C(=O)N/N=C(\C)c3ccncc3)cc2)cc1)c1ccncc1 (stereo unspecified)	157*	0	2	+	99*	·	192*	-489	51*	204*
CC(C)COc1cccc(C(=O)NNC(=O)C2COc3ccccc3O2)c1 (stereo unspecified)	3	6.2*	2	-8	0	0	·	·	·	·	aDG glyco conf=0
N=c1c2c(ncn1CCCO)Oc1c(ccc3ccccc13)C2c1ccccc1 (stereo unspecified)	2	3.1*	-5	-30	0	0	·	·	·	·	aDG glyco conf=4.7*
O=c1c(Cl)c(N/N=C/c2ccc(Cl)cc2)cnn1-c1ccccc1	39*	0	-1	115*	28	0	17	-15	2	45*
O=C(NCC1CC1)[C@H]1[C@H](CO)[C@H]2Cn3c(ccc(-c4cccnc4)c3=O)[C@@H]1N2Cc1nccs1	·	·	·	·	·	0	·	·	·	·
C[C@@H]1CN([C@@H](C)CO)C(=O)c2cccc(NC(=O)c3cnccn3)c2O[C@H]1CN(C)S(=O)(=O)c1ccc(Cl)cc1	·	·	·	·	·	-1	·	·	·	·
CN(C)c1ccc(/C=C(\C#N)C(=O)OCC(=O)N(C)C2CCS(=O)(=O)C2)cc1 (stereo unspecified)	42*	0	·	78*	22	0	61*	-5	56*	75*
Cc1nnc(SCc2ccccn2)n(N)c1=O	1	3.5*	0	-1	1	0	·	·	·	·	aDG glyco conf=0
O=C(CN1CCN(c2nc(-c3ccc(Cl)cc3)cs2)CC1)NCc1ccco1	7	2	21	51*	6	·	44*	78*	23	·
CCC1CCCN1Cn1cnc2c([nH]c3ccc(OC)cc32)c1=O (stereo unspecified)	3	3.8*	1	-2	3	·	·	·	·	·	aDG glyco conf=1
COc1cc(C#Cc2c(-c3cncn3C)n(C)c3ccc(Br)cc23)cc(OC)c1	-1	5.0*	·	4	-8	1	·	·	·	·	aDG glyco conf=1
COc1ccc(NC(=O)Nc2nnc(-c3ccncc3)s2)cc1	-2	0	0	-2	1	0	·	·	·	·
COc1cccc(CNC(=O)C[C@@H]2CC[C@H]3[C@@H](COc4ccc(NS(=O)(=O)c5ccccc5F)cc4C(=O)N3C)O2)c1	·	·	·	·	·	0	·	·	·	·
CCCCN1C(=O)/C(=C2/Sc3ccccc3N2C)S/C1=N\c1ncn[nH]1	46*	-1	21	66*	45*	1	97*	-52	62*	75*
O=C(O)C(Cc1ccccc1)N1C(=O)/C(=C/c2ccccc2)SC1=S (stereo unspecified)	0	0	-2	-5	0	0	·	·	·	·
C=CCN1C=C/C(=C\C=C(C#N)C#N)c2ccccc21	94*	1	16	103*	35*	0	90*	-37	89*	111*
COc1ccc(/C=C/c2cccc[n+]2C)c(O)c1	-1	0	1	20	3	0	·	·	·	·
COc1ccc(-c2cn3cc(Cl)ccc3n2)cc1OC	0	0	-2	5	6	·	·	·	·	·
CCCNC(=O)C[C@@H]1C[C@H]2c3cc(NS(C)(=O)=O)ccc3O[C@H]2[C@@H](CO)O1	·	·	·	·	·	0	·	·	·	·
O=C1C(=O)N(CCS(=O)(=O)c2ccccc2)c2ccc(F)cc21	-1	7.6*	-3	3	-3	0	·	·	·	·	aDG glyco conf=5.4*
C=CCCC(=O)N1C[C@H]2CON(C)[C@H]2C[C@H]1c1ccc(N2CCCCC2)cc1	43*	0	·	51*	14	0	56*	10	45*	45*
Cc1ccc(-c2cnc3c(c2)C(=O)N([C@H](C)CO)C[C@H](C)[C@H](CN(C)C(=O)Cc2ccccc2)O3)cc1	·	·	·	·	·	-1	·	·	·	·
Cc1cccc(NC(=O)c2cc3c(=O)n4ccccc4nc3s2)c1	45*	0	-1	95*	9	0	7	-84	-21	55*
SMILES	HNF4A DNA FP	aDG glyco up	TPT1 inhibitor	Rpn11 block	CSN inh	XiGFP reactiv	Rpn11 inh conf	MMP-2 counter	Thrombin inh	HNF4a DNA conf	others
Cc1cccc(-c2nnn3c2nc(NCCc2ccc(S(N)(=O)=O)cc2)c2ccccc23)c1	-11	0	1	11	23	0	·	·	·	·
COc1ccc(CC(=O)Nc2ccc(-c3nnc(-c4ccccc4)o3)cc2)cc1OC	36*	0	1	69*	46*	·	22	14	-17	73*
CCC(=O)N1CCN(c2ccc(NC(=S)NC(=O)c3cccc([N+](=O)[O-])c3)cc2)CC1	3	0	-7	-10	0	·	·	·	·	·
C[C@H](CO)N1C[C@H](C)[C@@H](CN(C)C(=O)Nc2ccccc2)Oc2ncc(C#CC3CCCC3)cc2C1=O	·	·	·	·	·	0	·	·	·	·
CCCC#Cc1ccc2c(c1)[C@@H]1[C@@H](CCN1C(=O)C1CCC1)[C@@H](CO)N2	·	·	·	·	·	0	·	·	·	·
COc1ccc(NC(=O)N(C)C[C@@H]2Oc3ccc(NC(=O)CCC(F)(F)F)cc3C(=O)N([C@H](C)CO)C[C@@H]2C)cc1	·	·	·	·	·	0	·	·	·	·
COc1cc(NC(=O)N[C@@H](Cc2ccccc2)C(=O)O)cc(OC)c1	0	0	1	2	-2	0	·	·	·	·
CCCCOP(=O)(OCCCC)C1(NS(=O)(=O)c2ccccc2)C=CC(=O)c2ccccc21 (stereo unspecified)	1	5.9*	1	-2	-2	·	·	·	·	·	aDG glyco conf=1
